In ChEMBL document CHEMBL1137900, “Quinazolinone fungal efflux pump inhibitors. Part 2: In vitro structure-activity relationships of (N-methyl-piperazinyl)-containing derivatives” (Bioorg Med Chem Lett, 2004):
In brackets after ≈: the same amount, converted by molar mass.

Key:
[1] = system: Nakaseomyces glabratus; test: In vitro minimum potentiation concentration to achieve an 8-fold reduction in fluconazole MIC against Candida glabrata strain YEM19 (overexpressing both CgDR1 and CgDR2); assay type: functional
How it was run: (§1)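 Checkerboard assay in RPMI 1640 following the NCCLS M27-A broth dilution method. Fluconazole MIC was measured with and without varying concentrations of efflux pump inhibitor. MPC8 is the lowest inhibitor concentration giving an 8-fold reduction in fluconazole MIC. Some analogues were tested only in an abbreviated format: inhibitor concentration varied at fixed fluconazole of 1/8 and 1/32 MIC.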

[2] = system: Candida albicans; test: In vitro minimum potentiation concentration to achieve an 8-fold reduction in fluconazole MIC against Candida albicans strain YEM15 (overexpressing both CDR1 and CDR2); assay type: functional; how it was run: as §1
[3] = system: Nakaseomyces glabratus; test: In vitro concentration to inhibit Candida glabrata CgCDR1 transporter gene over-expressed in Saccharomyces cerevisiae strain Y170; assay type: functional, organism-based
How it was run: (§2)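 Yeast strains over-expressing single pumps, inoculum 10^4 cells, incubated at 30 °C in YPD. Inhibitor concentration was varied against one fixed fluconazole concentration. That concentration was the geometric mean of the test strain's fluconazole MIC and that of the parent pump-deleted strain; for YEM172 it was 8 µg/ml.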

[4] = system: Candida albicans; test: In vitro concentration to inhibit Candida albicans CDR1 transporter gene over-expressed in Saccharomyces cerevisiae strain YEM172; assay type: functional, organism-based; how it was run: as §2
[5] = system: Nakaseomyces glabratus; test: In vitro concentration to inhibit Candida glabrata CgCDR2 transporter gene over-expressed in Saccharomyces cerevisiae strain Y218; assay type: functional, organism-based; how it was run: as §2
[6] = system: Candida albicans; test: In vitro concentration to inhibit Candida albicans CDR2 transporter gene over-expressed in Saccharomyces cerevisiae strain YEM171; assay type: functional, organism-based; how it was run: as §2
[7] = system: Saccharomyces cerevisiae; test: In vitro concentration required to inhibit 80% growth of Saccharomyces cerevisiae strain YEM171 (CDR2 over-expressed) after 48 h; assay type: functional
[8] = system: Saccharomyces cerevisiae; test: In vitro concentration required to inhibit 80% growth of Saccharomyces cerevisiae strain Y170 (CgCDR1 over-expressed) after 48 h; assay type: functional
[9] = system: Saccharomyces cerevisiae; test: In vitro concentration required to inhibit 80% growth of Saccharomyces cerevisiae strain YEM172 (CDR1 over-expressed) after 48 h; assay type: functional
[10] = system: Saccharomyces cerevisiae; test: In vitro concentration required to inhibit 80% growth of Saccharomyces cerevisiae strain Y218 (CgCDR2 over-expressed) after 48 h; assay type: functional
[11] = system: Saccharomyces cerevisiae; test: In vitro concentration required to inhibit 80% growth of Saccharomyces cerevisiae strain YEM139 (PDR5 deleted) after 48 h; assay type: functional
[12] = system: Candida albicans; test: In vitro concentration required against Candida albicans strain YEM 15; assay type: functional

Compound	MPC8 [1]	MPC8 [2]	also measured
COc1ccccc1N(C(=O)Nc1ccc(F)cc1)C(C)c1nc2ccccc2c(=O)n1N1CCN(C)CC1 (stereo not given)	>32 µg/mL	>32 µg/mL	–
COc1ccc(N(C(=O)Nc2ccc(F)cc2)[C@@H](C)c2nc3cc(F)ccc3c(=O)n2N2CCN(C)CC2)c(OC)c1	0.5 µg/mL	0.25 µg/mL	IC50 [3]: 2 µg/mL (≈ 3.46 µM); IC50 [4]: 0.5 µg/mL (≈ 0.864 µM); IC50 [5]: 32 µg/mL (≈ 55.3 µM); IC50 [6]: 16 µg/mL (≈ 27.7 µM)
OC(Cn1cncn1)(Cn1cncn1)c1ccc(F)cc1F [FLUCONAZOLE]	–	–	MIC [7]: 8 µg/mL (≈ 26.1 µM); MIC [8]: 128 µg/mL (≈ 418 µM); MIC [9]: 128 µg/mL (≈ 418 µM); MIC [10]: 2 µg/mL (≈ 6.53 µM); MIC [11]: 0.5 µg/mL (≈ 1.63 µM); MIC [12]: 128 µg/mL (≈ 418 µM)
COc1ccc(N(C(=O)Nc2ccc(F)cc2)C(C)c2nc3ccccc3c(=O)n2N2CCN(C)CC2)cc1 (stereo not given)	32 µg/mL	8 µg/mL	–
COc1ccc(N(C(=O)c2ccccc2Cl)C(C)c2nc3ccccc3c(=O)n2N2CCN(C)CC2)c(OC)c1 (stereo not given)	>32 µg/mL	4 µg/mL	–
COc1ccc(N(C(=O)Nc2ccccc2)C(C)c2nc3ccccc3c(=O)n2N2CCN(C)CC2)c(OC)c1 (stereo not given)	16 µg/mL	16 µg/mL	–
COc1ccc(N(C(=O)Nc2ccc(F)cc2)C(C)c2nc3cccc(F)c3c(=O)n2N2CCN(C)CC2)c(OC)c1 (stereo not given)	8 µg/mL	8 µg/mL	–
COc1cc(N(C(=O)Nc2ccc(F)cc2)C(C)c2nc3ccccc3c(=O)n2N2CCN(C)CC2)cc(OC)c1OC (stereo not given)	>32 µg/mL	8 µg/mL	–
COc1ccc(N(C(=O)Nc2ccc(F)cc2)C(C)c2nc3ccc(F)cc3c(=O)n2N2CCN(C)CC2)c(OC)c1 (stereo not given)	2 µg/mL	1 µg/mL	–
CC(c1nc2ccccc2c(=O)n1N1CCN(C)CC1)N(C(=O)Nc1ccc(F)cc1)c1ccc(F)cc1F (stereo not given)	32 µg/mL	8 µg/mL	–
COc1ccc(NC(=O)N(c2ccc(OC)cc2OC)C(C)c2nc3ccccc3c(=O)n2N2CCN(C)CC2)cc1 (stereo not given)	2 µg/mL	16 µg/mL	–
COc1ccc(N(C(=O)NS(=O)(=O)c2ccc(Cl)cc2)C(C)c2nc3ccccc3c(=O)n2N2CCN(C)CC2)c(OC)c1 (stereo not given)	>32 µg/mL	>32 µg/mL	–
COc1ccc(N(C(=O)Nc2ccc(F)cc2)C(C)c2nc3cc(F)c(F)cc3c(=O)n2N2CCN(C)CC2)c(OC)c1 (stereo not given)	0.5 µg/mL	0.12 µg/mL	–
COc1ccc(N(C(=O)Nc2ccc(F)cc2)C(C)c2nc3cc(F)ccc3c(=O)n2N2CCN(C)CC2)c(OC)c1 (stereo not given)	1 µg/mL	0.5 µg/mL	–
CC(c1nc2ccccc2c(=O)n1N1CCN(C)CC1)N(C)C(=O)Nc1ccc(F)cc1 (stereo not given)	>32 µg/mL	>32 µg/mL	–
COc1cc(OC)c(N(C(=O)Nc2ccc(F)cc2)C(C)c2nc3ccccc3c(=O)n2N2CCN(C)CC2)c(OC)c1 (stereo not given)	>32 µg/mL	>32 µg/mL	–
COc1ccc(N(C(=O)Nc2ccc(F)cc2)C(C)c2nc3ccccc3c(=O)n2N2CCN(C)CC2)cc1OC (stereo not given)	>32 µg/mL	>32 µg/mL	–
COc1ccc(N(C(=O)Nc2ccc(Cl)cc2)C(C)c2nc3ccccc3c(=O)n2N2CCN(C)CC2)c(OC)c1 (stereo not given)	1 µg/mL	2 µg/mL	–
COc1ccc(N(C(=O)Nc2ccc(F)cc2)C(C)c2nc3ccccc3c(=O)n2N2CCN(C)CC2)c(OC)c1 (stereo not given)	4 µg/mL	4 µg/mL	–
COc1ccc(N(C(=O)c2ccc(Cl)cc2)C(C)c2nc3ccccc3c(=O)n2N2CCN(C)CC2)c(OC)c1 (stereo not given)	>32 µg/mL	4 µg/mL	–
COc1ccc(N(C(=O)Nc2nc3ccccc3s2)C(C)c2nc3ccccc3c(=O)n2N2CCN(C)CC2)c(OC)c1 (stereo not given)	16 µg/mL	2 µg/mL	–
